# Measured values as given in ChEMBL document CHEMBL5096186, “Design, Synthesis, and Biological Evaluation of Novel Pyrimido[4,5-b]indole Derivatives Against Gram-Negative Multidrug-Resistant Pathogens” (J Med Chem, 2021).
# Columns and labels:
# [1] = molecular target: T1, hERG (KCNH2) potassium channel (Homo sapiens, UniProt Q12809); assay: Inhibition of hERG potassium channel assessed as maximum inhibition rate at 3 uM at -80 mV holding potential incubated for 120 seconds by whole cell-automated voltage clamp analysis assay relative to control; format: toxicity; conditions: time 120 sec
# T1 sequence (Q12809 whole entry): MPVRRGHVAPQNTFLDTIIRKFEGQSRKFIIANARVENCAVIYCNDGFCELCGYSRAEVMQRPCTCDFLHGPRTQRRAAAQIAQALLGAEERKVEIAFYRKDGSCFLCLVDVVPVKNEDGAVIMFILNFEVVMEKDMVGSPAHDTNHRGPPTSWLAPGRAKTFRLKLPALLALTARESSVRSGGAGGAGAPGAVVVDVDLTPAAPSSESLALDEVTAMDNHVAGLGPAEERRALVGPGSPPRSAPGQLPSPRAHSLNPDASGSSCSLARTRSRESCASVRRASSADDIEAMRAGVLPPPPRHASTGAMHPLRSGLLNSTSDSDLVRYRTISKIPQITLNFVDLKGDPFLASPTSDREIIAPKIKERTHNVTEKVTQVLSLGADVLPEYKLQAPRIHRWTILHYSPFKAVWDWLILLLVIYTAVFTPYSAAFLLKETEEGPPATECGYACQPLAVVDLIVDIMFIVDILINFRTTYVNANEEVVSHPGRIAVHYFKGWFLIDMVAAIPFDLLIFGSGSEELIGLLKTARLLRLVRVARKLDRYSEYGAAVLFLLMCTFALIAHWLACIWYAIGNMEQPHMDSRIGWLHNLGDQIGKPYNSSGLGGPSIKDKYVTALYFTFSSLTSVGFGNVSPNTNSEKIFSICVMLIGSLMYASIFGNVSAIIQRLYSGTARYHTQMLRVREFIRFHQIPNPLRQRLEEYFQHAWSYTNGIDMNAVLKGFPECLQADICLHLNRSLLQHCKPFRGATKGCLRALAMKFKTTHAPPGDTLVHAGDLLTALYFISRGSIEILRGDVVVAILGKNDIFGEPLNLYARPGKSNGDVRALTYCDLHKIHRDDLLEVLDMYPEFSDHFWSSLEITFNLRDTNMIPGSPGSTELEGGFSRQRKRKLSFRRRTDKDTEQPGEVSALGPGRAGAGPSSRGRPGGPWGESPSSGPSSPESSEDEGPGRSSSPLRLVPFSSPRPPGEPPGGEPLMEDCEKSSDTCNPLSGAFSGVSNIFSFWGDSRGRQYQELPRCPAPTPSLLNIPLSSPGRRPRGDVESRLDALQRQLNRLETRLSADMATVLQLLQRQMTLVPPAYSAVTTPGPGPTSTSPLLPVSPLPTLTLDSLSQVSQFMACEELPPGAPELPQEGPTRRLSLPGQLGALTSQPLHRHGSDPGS
# Procedure, shortened: (§1)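 Automated whole-cell patch clamp, holding potential −80 mV. Voltage protocol applied every 20 s. Baseline set with external solution containing 0.1% DMSO and stabilised 3 min. Compound applied until steady state, at least 3 min, then washout. Maximum tested concentration 40 μM, or 3 μM for cisapride as positive control.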
# [2] = Metabolic stability in rat liver microsome assessed as elimination half life at 0.1 uM in presence of NADPH incubated upto 60 mins by LC-MS/MS analysis; format: ADME; conditions: liver microsomes, read-out: beta t1/2
# Procedure, shortened: (§2)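 Compound at 0.1 μM final, in 0.01% DMSO with 0.005% BSA. Incubated with rat or human liver microsomes at 0.33 mg/mL in 0.1 M Tris-HCl, pH 7.4, with 5 mM MgCl₂ and 1 mM NADPH, at 37 °C. Samples at 0, 7, 17, 30 and 60 min quenched with cold methanol and analysed by LC-MS/MS. Half-life, Cl_int and MF% derived as previously described.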
# [3] = Metabolic stability in human liver microsome assessed as elimination half life at 0.1 uM in presence of NADPH incubated upto 60 mins by LC-MS/MS analysis; format: ADME; conditions: liver microsomes, read-out: beta t1/2; procedure, shortened: as §2
# [4] = AUC (0 to infinity) in Sprague-Dawley rat at 5 mg/kg, iv measured upto 24 hrs by LC-MS/MS analysis; format: ADME, organism-based; design: time < 24 hrs, dose 5 mg/kg, route iv; conditions: in vivo
# Procedure, shortened: (§3)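 Male Sprague-Dawley rats, n = 3 per group, single intravenous dose. For 4 mg/kg: 180–280 g rats, vehicle 5% DMSO + 5% EtOH + 40% PEG300 + 50% saline, blood from the retrobulbar vein at 0.05–24 h. For 5 and 20 mg/kg: 180–300 g rats, vehicle 5% DMSO + 5% solutol + 90% saline, sampled at 0.083–24 h. Plasma quantified by LC/MS/MS. Parameters from mean plasma concentration by noncompartmental analysis; values are mean ± standard deviation.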
# [5] = Metabolic stability in rat liver microsome assessed as intrinsic clearance at 0.1 uM in presence of NADPH incubated upto 60 mins by LC-MS/MS analysis; format: ADME; conditions: microsomes, 1 h; procedure, shortened: as §2
# Acinetobacter baumannii [6] = assay: Antibacterial activity against wild type Acinetobacter baumannii NCTC 13304 assessed as reduction in bacterial growth incubated for 18 to 20 hrs by CLSI based microdilution method; format: functional; conditions: time 18-20 hrs
# Procedure, shortened: (§4)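 Broth microdilution per CLSI. Compounds dissolved in DMSO (levofloxacin and meropenem in water) as 64 μg/mL stock, then serial twofold dilutions in broth giving 64 to 0.008 μg/mL. […] Clinical isolates tested as several strains per group; racemic GP-1 served as positive control; values given as MIC ranges.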
# Pseudomonas aeruginosa [7] = assay: Antibacterial activity against IMP4-producing multidrug resistant Pseudomonas aeruginosa assessed as reduction in bacterial growth incubated for 18 to 20 hrs by CLSI based microdilution method; format: functional; conditions: time 18-20 hrs; procedure, shortened: as §4
# Acinetobacter baumannii [8] = assay: Antibacterial activity agains OXA23-producing multidrug resistant Acinetobacter baumannii assessed as reduction in bacterial growth incubated for 18 to 20 hrs by CLSI based microdilution method; format: functional; conditions: time 18-20 hrs; procedure, shortened: as §4
# Klebsiella pneumoniae [9] = assay: Antibacterial activity against KPC2-producing multidrug resistant Klebsiella pneumoniae assessed as reduction in bacterial growth incubated for 18 to 20 hrs by CLSI based microdilution method; format: functional; conditions: time 18-20 hrs; procedure, shortened: as §4
# [10] = Volume of distribution at the steady state in Sprague-Dawley rat at 5 mg/kg, iv measured upto 24 hrs by LC-MS/MS analysis; format: ADME, organism-based; conditions: in vivo, read-out: Vdss; procedure, shortened: as §3
# Klebsiella pneumoniae [11] = assay: Antibacterial activity agains wild type Klebsiella pneumoniae ATCC BAA-2470 assessed as reduction in bacterial growth incubated for 18 to 20 hrs by CLSI based microdilution method; format: functional; conditions: time 18-20 hrs; procedure, shortened: as §4
# Escherichia coli [12] = assay: Antibacterial activity against multidrug resistant wild type Escherichia coli ATCC BAA-2340 assessed as reduction in bacterial growth incubated for 18 to 20 hrs by CLSI based microdilution method; format: functional; conditions: time 18-20 hrs; procedure, shortened: as §4
# [13] = MRT in Sprague-Dawley rat at 5 mg/kg, iv measured upto 24 hrs by LC-MS/MS analysis; format: ADME, organism-based; conditions: in vivo; procedure, shortened: as §3
# [14] = Metabolic stability in human liver microsome assessed as metabolic bioavailability at 0.1 uM in presence of NADPH incubated upto 60 mins by LC-MS/MS analysis; format: ADME; conditions: liver microsomes; procedure, shortened: as §2
# [15] = Metabolic stability in rat liver microsome assessed as metabolic bioavailability at 0.1 uM in presence of NADPH incubated upto 60 mins by LC-MS/MS analysis; format: ADME; conditions: liver microsomes; procedure, shortened: as §2
# [16] = Metabolic stability in human liver microsome assessed as intrinsic clearance at 0.1 uM in presence of NADPH incubated upto 60 mins by LC-MS/MS analysis; format: ADME; conditions: microsomes, 1 h; procedure, shortened: as §2
# Escherichia coli [17] = assay: Antibacterial activity against multidrug resistant wild type Escherichia coli NCTC 13353 assessed as reduction in bacterial growth incubated for 18 to 20 hrs by CLSI based microdilution method; format: functional; conditions: time 18-20 hrs; procedure, shortened: as §4
# [18] = Clearance in Sprague-Dawley rat at 5 mg/kg, iv measured upto 24 hrs by LC-MS/MS analysis; format: ADME, organism-based; conditions: in vivo; procedure, shortened: as §3
# Klebsiella pneumoniae [19] = assay: Antibacterial activity agains wild type Klebsiella pneumoniae ATCC BAA-1705 assessed as reduction in bacterial growth incubated for 18 to 20 hrs by CLSI based microdilution method; format: functional; conditions: time 18-20 hrs
# Procedure, shortened: (§5)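 CLSI broth microdilution. Compounds in DMSO (levofloxacin and meropenem in water), serial twofold dilutions in broth, 64 to 0.008 μg/mL. […] Results reported as MIC ranges across strains.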
# Pseudomonas aeruginosa [20] = assay: Antibacterial activity against wild type Pseudomonas aeruginosa ATCC 27853 assessed as reduction in bacterial growth incubated for 18 to 20 hrs by CLSI based microdilution method; format: functional; conditions: time 18-20 hrs; procedure, shortened: as §5
# [21] = molecular target: Voltage-gated inwardly rectifying potassium channel KCNH2 (Homo sapiens, UniProt Q12809); assay: Inhibition of hERG potassium channel assessed as […] at -80 mV holding potential incubated for 120 seconds by whole cell-automated voltage clamp analysis assay; format: toxicity; procedure, shortened: as §1
# Sequence of Voltage-gated inwardly rectifying potassium channel KCNH2 (Q12809 whole entry): as above
# Escherichia coli [22] = assay: Antibacterial activity against ESBL-producing multidrug resistant Escherichia coli assessed as reduction in bacterial growth incubated for 18 to 20 hrs by CLSI based microdilution method; format: functional; conditions: time 18-20 hrs; procedure, shortened: as §4
# [23] = molecular target: T1, hERG (KCNH2) potassium channel; assay: Inhibition of hERG potassium channel assessed as maximum inhibition rate at 40 uM at -80 mV holding potential incubated for 120 seconds by whole cell-automated voltage clamp analysis assay relative to control; format: toxicity; conditions: time 120 sec; procedure, shortened: as §1
# [24] = Elimination half life in Sprague-Dawley rat at 5 mg/kg, iv measured upto 24 hrs by LC-MS/MS analysis; format: ADME, organism-based; conditions: in vivo, read-out: beta t1/2 (converted); procedure, shortened: as §3
# Staphylococcus aureus [25] = assay: Antibacterial activity against methicillin-sensitive Staphylococcus aureus strains 15 1 to 4 assessed as reduction in bacterial growth incubated for 18 to 20 hrs by CLSI based microdilution method; format: functional; conditions: time 18-20 hrs; procedure, shortened: as §4
# Staphylococcus aureus [26] = assay: Antibacterial activity against methicillin-resistant Staphylococcus aureus strains 15 1 to 4 assessed as reduction in bacterial growth incubated for 18 to 20 hrs by CLSI based microdilution method; format: functional; conditions: time 18-20 hrs; procedure, shortened: as §4
# Pseudomonas aeruginosa [27] = assay: Antibacterial activity against multidrug resistant Pseudomonas aeruginosa strains 15 1 to 3 assessed as reduction in bacterial growth incubated for 18 to 20 hrs by CLSI based microdilution method; format: functional; conditions: time 18-20 hrs; procedure, shortened: as §4
# Escherichia coli [28] = assay: Antibacterial activity against ESBL-producing Escherichia coli ATCC 35218 strains 15 1 to 3 assessed as reduction in bacterial growth incubated for 18 to 20 hrs by CLSI based microdilution method; format: functional; conditions: time 18-20 hrs; procedure, shortened: as §5
# Escherichia coli [29] = assay: Antibacterial activity against Escherichia coli ATCC 35218 strains 15 1 to 3 assessed as reduction in bacterial growth incubated for 18 to 20 hrs by CLSI based microdilution method; format: functional; conditions: time 18-20 hrs; procedure, shortened: as §5
# [30] = Cytotoxicity against human HEK293 cells assessed as cell viability measured for 48 hrs by CCK-8 assay; format: toxicity, cell-based
# Procedure, shortened: (§6)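 Cells seeded at 1 × 10⁴ per well and grown for 48 h. Then exposed to test articles at 1–200 μM for another 48 h (n = 6). Viability by CCK-8 added for 2 h, absorbance read at 450 nm. CC50 calculated and reported as the mean.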
# [31] = Cytotoxicity against human L02 cells assessed as cell viability measured for 48 hrs by CCK-8 assay; format: toxicity, cell-based; procedure, shortened: as §6
# [32] = test system: Staphylococcus epidermidis; assay: Antibacterial activity against methicillin-sensitive Staphylococcus epidermidis strains 15 1 to 4 assessed as reduction in bacterial growth incubated for 18 to 20 hrs by CLSI based microdilution method; format: functional; conditions: time 18-20 hrs; procedure, shortened: as §4
smiles,measurement,setting,value
COc1cc(N)c(Cl)cc1C(=O)NC1CCN(CCCOc2ccc(F)cc2)CC1OC (centres undefined) [CISAPRIDE MONOHYDRATE],"inhibition at 2 min, 3 µM",[1],97.7%
[2H]C([2H])([2H])Nc1cc(F)cc2c1[nH]c1nc(Oc3cnc(C)nc3)nc(N3CC(=C(C)C(C)N)C3)c12 (centres undefined),half-life at 0.1 µM,[2],20.2 min
same,half-life at 0.1 µM,[3],208 min
same,AUC(0-inf),[4],696 ng·h/mL
same,CLH,[5],104 mL/min/g
same,MIC,Acinetobacter baumannii [6],0.25 µg/mL
same,MIC,Pseudomonas aeruginosa [7],4 µg/mL
same,MIC,Acinetobacter baumannii [8],0.25 µg/mL
same,MIC,Klebsiella pneumoniae [9],1 µg/mL
same,Vd,[10],43.2 L/kg
same,MIC,Klebsiella pneumoniae [11],2 µg/mL
same,MIC,Escherichia coli [12],0.25 µg/mL
same,MRT,[13],5.9 h
same,"Fh at 1 h, 0.1 µM",[14],66%
same,"Fh at 1 h, 0.1 µM",[15],30%
same,CLH,[16],10.1 mL/min/g
same,MIC,Escherichia coli [17],0.125 µg/mL
same,clearance,[18],121 mL/min/kg
same,MIC,Klebsiella pneumoniae [19],4 µg/mL
same,MIC,Pseudomonas aeruginosa [20],2 µg/mL
same,IC50,[21],> 40 µM
same,MIC,Escherichia coli [22],0.25 µg/mL
same,"inhibition at 2 min, 40 µM",[23],14.2%
same,half-life,[24],432 min
CNc1cc(F)cc2c1[nH]c1nc(Oc3cnc(C)nc3)nc(N3CC4CCNC4C3)c12 (racemic),MIC,Acinetobacter baumannii [6],0.25 µg/mL
same,MIC,Staphylococcus aureus [25],< 8 ng/mL
same,MIC,Pseudomonas aeruginosa [7],16 µg/mL
same,MIC,Acinetobacter baumannii [8],0.5 µg/mL
same,MIC,Klebsiella pneumoniae [9],2 µg/mL
same,MIC,Klebsiella pneumoniae [11],1 µg/mL
same,MIC,Escherichia coli [12],0.5 µg/mL
same,MIC,Staphylococcus aureus [26],0.015 µg/mL
same,MIC,Pseudomonas aeruginosa [27],0.5 µg/mL
same,MIC,Escherichia coli [28],0.25 µg/mL
same,MIC,Escherichia coli [29],0.06 µg/mL
same,CC50 at 48 h,[30],21.8 µM
same,MIC,Escherichia coli [17],0.25 µg/mL
same,CC50 at 48 h,[31],24 µM
same,MIC,Klebsiella pneumoniae [19],4 µg/mL
same,MIC,Pseudomonas aeruginosa [20],4 µg/mL
same,IC50,[21],12.3 µM
same,MIC,Escherichia coli [22],0.5 µg/mL
same,"inhibition at 2 min, 40 µM",[23],70.5%
same,MIC,[32],< 8 ng/mL
